In brackets after ≈: the same amount, converted by molar mass.
What was measured:
Hepatocyte = assay: Unbound clearance in human hepatocytes at 1 uM measured over 6 hrs by LC/MS analysis relative to hepatic blood flow; type: ADME, cell-based, Liver
Procedure, shortened: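 Cryopreserved human hepatocytes (1 million cells/mL) with 1 µM compound at 37 °C for 6 h; compound remaining measured by LC/MS over a duplicate 6-timepoint (0 to 6 h) curve. Clearance derived from the ln(% remaining) vs time slope and corrected by the human plasma unbound fraction; expressed as percent of hepatic blood flow.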

[1] = Permeability across apical to basolateral side in human Caco2 cells measured up to 2 hrs by LC/MS/MS analysis; type: ADME, cell-based; settings: Caco-2, read-out: permeability
Procedure, shortened: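 Caco-2 cells seeded at 1-2 x 10^5 cells/cm2 on 0.4 µm PET filter inserts, cultured 10 to 25 days. Compound in HTP-4 buffer applied to apical donor side; donor sampled at start and end, receiver sampled over up to 2 h; quantified by LC/MS/MS. Duplicate 6-timepoint (0 to 2 h).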

[2] = Aqueous equilibrium solubility of the compound in crystalline form in citric acid/disodium phosphate buffer at pH 6.8 after 24 hrs of rotation by HPLC analysis; type: physicochemical
Procedure, shortened: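 Saturated solution of crystalline material in citric acid/disodium phosphate buffer pH 6.8 rotated 24 h; after centrifugation and filtration, dissolved concentration measured by HPLC.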

[3] = Mean residence time in rat at 1 mg/kg, iv; type: ADME, organism-based; set-up: dose 1 mg/kg, route intravenous; settings: in vivo
Procedure, shortened: (§1)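 iv 1 mg/kg in 70 % PEG; po 10 mg/kg as suspension in 0.5 % methyl cellulose/0.015 % Tween. Blood sampled at 11 timepoints (0, 5, 15, 30 min, 1, 2, 4, 6, 8, 12, 24 h) per dose; mean of n = 3. Clearance expressed as percent of hepatic blood flow.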

[4] = Plasma concentration in C57BL/6 mouse at 3 mg/kg, po after 2 hrs; type: ADME, organism-based; set-up: dose 3 mg/kg, route oral
hERG (KCNH2) = hERG (KCNH2) (Homo sapiens, UniProt Q12809); assay: Inhibition of human ERG expressed in HEK293 cells assessed as change in tail current at 11 uM by manual patch clamp assay relative to control; type: cell-based; settings: HEK293 cells that express hERG
Procedure, shortened: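 Whole-cell manual patch clamp on HEK293 cells stably expressing human ERG, at room temperature (20-22 °C) in a perfusion chamber. Change in hERG tail current amplitude during the hyperpolarizing step measured with escalating compound concentrations.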

[5] = target: T1, Polyunsaturated fatty acid 5-lipoxygenase (Homo sapiens) (UniProt P09917); assay: Inhibition of 5-LO (unknown origin) at 10 uM relative to control
T1 sequence (whole entry): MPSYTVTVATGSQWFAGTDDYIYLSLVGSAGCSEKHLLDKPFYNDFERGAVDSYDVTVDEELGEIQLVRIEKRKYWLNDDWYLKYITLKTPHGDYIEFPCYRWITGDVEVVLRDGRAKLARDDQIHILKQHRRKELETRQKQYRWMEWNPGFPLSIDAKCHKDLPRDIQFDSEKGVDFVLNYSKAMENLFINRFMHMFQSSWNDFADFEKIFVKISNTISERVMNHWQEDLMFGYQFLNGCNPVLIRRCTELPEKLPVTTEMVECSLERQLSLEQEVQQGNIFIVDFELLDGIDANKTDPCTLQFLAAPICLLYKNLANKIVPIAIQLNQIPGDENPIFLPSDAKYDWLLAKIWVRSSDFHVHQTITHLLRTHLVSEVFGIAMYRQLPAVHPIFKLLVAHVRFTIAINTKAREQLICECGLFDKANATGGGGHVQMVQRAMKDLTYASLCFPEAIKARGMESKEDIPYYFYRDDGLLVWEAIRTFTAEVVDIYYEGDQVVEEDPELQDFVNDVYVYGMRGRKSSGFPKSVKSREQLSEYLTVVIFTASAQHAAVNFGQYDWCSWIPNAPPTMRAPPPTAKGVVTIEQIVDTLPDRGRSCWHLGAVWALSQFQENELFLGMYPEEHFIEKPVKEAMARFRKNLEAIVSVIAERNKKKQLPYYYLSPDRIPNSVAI

[6] = target: T2, Arachidonate 5-lipoxygenase-activating protein (Mus musculus, UniProt P30355); assay: Inhibition of FLAP in calcimycin-stimulated mouse whole blood assessed as inhibition of LTB4 synthesis preincubated for 15 mins followed by calcimycin stimulation measured after 30 mins
T2 sequence (P30355 whole entry): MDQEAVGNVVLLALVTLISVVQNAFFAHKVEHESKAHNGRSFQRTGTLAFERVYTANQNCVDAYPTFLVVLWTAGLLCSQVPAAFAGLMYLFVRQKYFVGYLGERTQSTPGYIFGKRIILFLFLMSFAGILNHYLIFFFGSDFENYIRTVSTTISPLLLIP
Procedure, shortened: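 Mouse whole blood run by the same protocol as the human whole blood LTB4 assay (compound 15 min at 37 °C, 100 µM final calcimycin 30 min, HTRF LTB4 read-out). Geometric mean (n ≥ 3) of duplicate 8-point curves.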

Mus musculus [7] = assay: In vivo inhibition of FLAP in C57BL/6 mouse assessed as LTB4 production in calcimycin-stimulated whole blood at 1 mg/kg, po after 2 hrs by ELISA (reference value: 100 +/- 13.3%); type: functional; set-up: scale not given: the % may be the effect or the level left
Mus musculus [8] = assay: In vivo inhibition of FLAP in C57BL/6 mouse assessed as LTB4 production in calcimycin-stimulated whole blood at 10 mg/kg, po after 2 hrs by ELISA (reference value: 100 +/- 13.3%); type: functional; set-up: scale not given: the % may be the effect or the level left
[9] = Clearance in human hepatocytes at 1 uM measured over 6 hrs by LC/MS analysis relative to hepatic blood flow; type: ADME, cell-based, Liver, Hepatocyte; settings: read-out: CLH
Procedure, shortened: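 Cryopreserved human hepatocytes (1 million cells/mL) incubated with compound (1 µM) at 37 °C; compound remaining measured by LC/MS over duplicate 6-timepoint curves (0 to 6 h). The slope is taken from ln % remaining versus time. Clearance is expressed as percent of hepatic blood flow.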

[10] = Volume of distribution at steady state in rat at 1 mg/kg, iv and 10 mg/kg, po; type: ADME, organism-based; settings: in vivo, read-out: Vdss; procedure, shortened: as §1
Cytochrome P450 3A4 = Cytochrome P450 3A4 (Homo sapiens, UniProt P08684); assay: Time-dependent inhibition of CYP3A4 in human liver microsomes using midazolam as substrate up to 100 uM by LC/MS/MS analysis; type: ADME
Procedure, shortened: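 Primary incubation: 0.1 mg/ml human liver microsomes, 100 mM phosphate pH 7.4, 1 mM NADPH, 37 °C, compound 0 to 100 µM (7 concentrations). Aliquots taken at 0, 1, 3, 5, 15, 30 min into secondary incubation with 15 µM midazolam and 1 mM NADPH, quenched after 8 min; 1'-hydroxymidazolam measured by LC/MS/MS against a d4 internal standard.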

CYP3A4 = CYP3A4 (Homo sapiens, UniProt P08684); assay: Induction of CYP3A4 in human hepatocytes using midazolam as substrate assessed as formation of 1'-hydroxymidazolam up to 30 uM preincubated for 48 hrs followed by substrate addition measured up to 120 mins relative to control; type: ADME, cell-based, Hepatocyte; settings: probe midazolam, read-out: FC
Procedure, shortened: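 Freshly plated, sandwich-cultured, single-donor human hepatocytes were exposed to compound or rifampicin (25 µM) for 48 h, with medium and dosing agent renewed every 24 h. The linear slope of 1'-hydroxymidazolam formation over time (to 120 min) was determined. Fold induction is the compound slope divided by the solvent control slope.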

Chain of Cytochrome P450 3A4 (P08684 whole entry): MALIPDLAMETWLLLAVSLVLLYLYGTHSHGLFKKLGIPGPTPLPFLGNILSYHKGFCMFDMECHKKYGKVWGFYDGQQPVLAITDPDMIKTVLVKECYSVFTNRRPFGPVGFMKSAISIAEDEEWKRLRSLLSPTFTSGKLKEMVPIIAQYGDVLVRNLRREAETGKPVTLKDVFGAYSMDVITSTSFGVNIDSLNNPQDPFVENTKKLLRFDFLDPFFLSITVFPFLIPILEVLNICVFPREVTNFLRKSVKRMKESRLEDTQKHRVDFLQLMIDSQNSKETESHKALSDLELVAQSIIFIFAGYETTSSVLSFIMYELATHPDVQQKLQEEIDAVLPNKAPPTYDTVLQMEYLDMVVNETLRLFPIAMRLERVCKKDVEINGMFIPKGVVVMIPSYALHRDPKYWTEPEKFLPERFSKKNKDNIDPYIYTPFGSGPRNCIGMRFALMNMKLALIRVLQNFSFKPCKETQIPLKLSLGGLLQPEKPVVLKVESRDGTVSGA
Chain of CYP3A4 (P08684 whole entry): as above
Chain of hERG (KCNH2) (Q12809 whole entry, the tested form may be a part): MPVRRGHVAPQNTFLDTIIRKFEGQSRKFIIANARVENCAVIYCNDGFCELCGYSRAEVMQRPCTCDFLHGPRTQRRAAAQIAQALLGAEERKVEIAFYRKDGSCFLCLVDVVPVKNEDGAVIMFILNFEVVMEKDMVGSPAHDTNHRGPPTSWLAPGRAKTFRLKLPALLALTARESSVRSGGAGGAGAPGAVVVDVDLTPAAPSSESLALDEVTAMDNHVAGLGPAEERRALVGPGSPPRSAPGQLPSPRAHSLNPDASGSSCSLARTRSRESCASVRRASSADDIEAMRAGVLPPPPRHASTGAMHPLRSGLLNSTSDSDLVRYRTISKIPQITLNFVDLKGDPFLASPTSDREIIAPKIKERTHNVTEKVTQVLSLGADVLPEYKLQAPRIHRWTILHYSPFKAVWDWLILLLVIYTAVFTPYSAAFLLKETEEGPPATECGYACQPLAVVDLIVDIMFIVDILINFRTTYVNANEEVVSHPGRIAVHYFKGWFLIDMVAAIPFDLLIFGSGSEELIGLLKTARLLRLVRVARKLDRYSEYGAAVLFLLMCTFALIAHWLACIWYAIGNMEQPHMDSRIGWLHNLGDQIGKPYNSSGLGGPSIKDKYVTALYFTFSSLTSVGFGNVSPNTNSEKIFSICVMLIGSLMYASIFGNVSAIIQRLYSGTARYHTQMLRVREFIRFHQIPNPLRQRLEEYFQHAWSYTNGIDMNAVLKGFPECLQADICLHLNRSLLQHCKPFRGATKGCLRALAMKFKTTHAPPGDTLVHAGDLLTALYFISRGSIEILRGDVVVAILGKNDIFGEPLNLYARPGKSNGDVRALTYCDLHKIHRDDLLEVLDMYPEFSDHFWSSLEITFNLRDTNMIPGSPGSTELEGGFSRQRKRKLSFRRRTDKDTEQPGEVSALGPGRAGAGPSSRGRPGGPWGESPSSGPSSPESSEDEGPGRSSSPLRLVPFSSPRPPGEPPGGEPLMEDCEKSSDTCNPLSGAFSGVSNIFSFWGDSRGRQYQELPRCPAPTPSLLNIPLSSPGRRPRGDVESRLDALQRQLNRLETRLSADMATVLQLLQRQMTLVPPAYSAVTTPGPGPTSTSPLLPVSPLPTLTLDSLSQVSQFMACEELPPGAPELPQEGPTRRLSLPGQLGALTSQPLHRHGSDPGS

Question: Which results are given for `CN(C)C(=O)Cn1cc(-c2nc([C@@](C)(c3ccc(-c4cnc(N)nc4)cc3)C3CC3)no2)cn1` [BI 665915]?
Answer: CL free (Hepatocyte): 8.7%; Papp A→B at 2 h [1]: 34 ×10⁻⁶ cm/s; solubility thermodynamic at 24 h [2]: 48 µg/mL (≈ 105 µM); MRT [3]: 3.1 h; concentration at 2 h [4]: 3.7 µM; inhibition at 11 µM (hERG (KCNH2)): 11%; inhibition [5]: < 50%; IC50 [6]: 4.8 µM; Activity (Mus musculus [7]): 110.6%; Activity (Mus musculus [8]): 35.2%; hepatic extraction ratio at 6 h, 1 µM [9]: 0.41; Vd [10]: 0.9 L/kg; TDI (Cytochrome P450 3A4): Not Active; fold induction at 2 h (CYP3A4): 2

Source: ChEMBL document CHEMBL3414472, “Synthesis, SAR, and series evolution of novel oxadiazole-containing 5-lipoxygenase activating protein inhibitors: discovery of 2-[4-(3-{(r)-1-[4-(2-amino-pyrimidin-5-yl)-phenyl]-1-cyclopropyl-ethyl}-[1,2,4]oxadiazol-5-yl)-pyrazol-1-yl]-N,N-dimethyl-acetamide (BI 665915)” (J Med Chem, 2015)
